{"data": "Published values of several laboratories", "target": "Protein kinase C gamma type (PRKCG, Homo sapiens, UniProt P05129)", "note": "Lines come from different studies, so protocols differ."}
{"SMILES": "CN1CC(Oc2cnc(C#N)cc2-c2ccn3nc(NC(=O)C4CC4)cc3c2)C1", "read-out": "enzyme activity", "mode": "inhibitor", "tested at": "1 µM", "quantity": "inhibition", "value": "1%"}
{"SMILES": "COc1cc(Nc2cnc(C#N)c(O[C@H](C)CN(C)C)n2)ncc1-c1cnn(C)c1", "read-out": "enzyme activity", "mode": "inhibitor", "technique": "radiometric", "tested at": "10 µM", "quantity": "remaining activity", "value": "80%"}
{"SMILES": "Cc1ccc(C(=O)NCc2ccsc2)cc1C#Cc1cn(C(C)C)c2ncnc(N)c12", "read-out": "enzyme activity", "mode": "inhibitor", "tested at": "1 µM", "quantity": "activity vs control", "value": "97%"}
{"SMILES": "COc1cc(Cl)c(C(=O)N[C@@H](CN[C@H]2CC[C@@H](N)CC2)Cc2ccc(C#N)cc2)cc1-c1ccc(CN[C@H](C)c2ccc(C)cc2)o1", "read-out": "enzyme activity", "mode": "inhibitor", "tested at": "1 µM", "quantity": "remaining activity", "value": "98%"}
{"SMILES": "CC/C(=N\\NC(=O)NCc1cccc(O)c1)c1ccc(O)c(C)c1O", "read-out": "enzyme activity", "mode": "inhibitor", "tested at": "0.1 µM", "quantity": "inhibition", "value": "3.6%"}
{"SMILES": "FC(F)(F)Oc1cccc(-c2cnc3ccc(-c4ccncc4)nn23)c1", "read-out": "enzyme activity", "mode": "inhibitor", "technique": "radiometric", "tested at": "1 µM", "quantity": "activity vs control", "value": "96%"}
{"SMILES": "Cc1cnc(NC2CCOCC2)nc1-n1cnc(C(=O)NC(CN)c2cc(F)cc(Cl)c2)c1 (stereo not shown)", "read-out": "enzyme activity", "mode": "inhibitor", "technique": "radiometric", "tested at": "1 µM", "quantity": "remaining activity", "value": "85%"}
{"SMILES": "N#CCCc1ccc2c(c1)-c1[nH]c3ccc([N+](=O)[O-])cc3c1CC(=O)N2", "read-out": "cell-free assay", "tested at": "0.5 µM", "quantity": "remaining signal", "value": "93.3%"}
{"SMILES": "Cc1sc(C(=O)NC2COC2)cc1-n1cc(NC(=O)Nc2c(F)cccc2Cl)cn1", "read-out": "enzyme activity", "mode": "inhibitor", "tested at": "10 µM", "quantity": "remaining activity", "value": "102%"}
{"SMILES": "Cc1ccc(NC(=O)c2ccc(C)c(C(F)(F)F)c2)cc1C#Cc1nn(C2CCC(O)CC2)c2ncnc(N)c12 (stereo not shown)", "read-out": "cell-free assay", "tested at": "10 µM", "quantity": "remaining signal", "value": "90%"}
{"SMILES": "CC(C)(C)c1nc2c(s1)c1nc(N)ncc1c1ccc(NS(=O)(=O)c3c(F)cccc3F)c(F)c12", "read-out": "enzyme activity", "mode": "inhibitor", "technique": "radiometric", "tested at": "1 µM", "quantity": "remaining activity", "value": "103%"}
{"SMILES": "CC(C)(O)[C@H]1CC[C@H](Nc2ccc3ncc(-c4cccc(C(F)(F)F)c4)n3n2)CC1", "read-out": "enzyme activity", "mode": "inhibitor", "tested at": "1 µM", "quantity": "remaining activity", "value": "99%"}
{"SMILES": "CNC(=O)c1cc(Oc2ccc(NC(=O)Nc3ccc(Cl)c(C(F)(F)F)c3)cc2)ccn1", "read-out": "enzyme activity", "mode": "inhibitor", "tested at": "10 µM", "quantity": "inhibition", "value": "9%"}
{"SMILES": "O=C(Nc1cnn(-c2csc(C(=O)NC3COC3)c2)c1)Nc1ccccc1Cl", "read-out": "enzyme activity", "mode": "inhibitor", "tested at": "5 µM", "quantity": "remaining activity", "value": "98%"}
{"SMILES": "CCN(CC)CCNC(=O)c1c(C)[nH]c(/C=C2\\C(=O)Nc3ccc(F)cc32)c1C", "read-out": "enzyme activity", "mode": "inhibitor", "tested at": "10 µM", "quantity": "inhibition", "value": "32%"}
{"SMILES": "COc1cc2ncnc(Nc3ccc(Oc4ccccc4)cc3C)c2cc1OC", "read-out": "enzyme activity", "mode": "inhibitor", "tested at": "1 µM", "quantity": "inhibition", "value": "-3%"}
